Source: paper PMC10038104 (ACS infectious diseases, 2022)
Values after ≈ are worked out from the molar mass of the structure shown. Positions of bridges follow the written chain, without caps; N, C: chain ends. Residues, ends and D or L forms follow the SMILES beside them.

Key:
[1] = system: Enterobacter hormaechei ATCC 700323; assay: spot-on-lawn assay in M63 agar; assay type: cell-based; conditions: purified peptide dissolved in water
Summary of the method: (§1)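 Purified peptide in water, concentration set by A280. Each strain was grown overnight in LB, then subcultured in LB to mid-exponential phase (OD600 ~0.4-0.6). It was seeded at ~10^7 CFU/mL into molten M63 soft agar, overlaid on M63 agar and dried. Peptide was spotted at various concentrations and dried. After overnight incubation, zones of inhibition were scored; the last visible spot was taken as MIC.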

[2] = system: Enterobacter kobei BAA-260; assay: spot-on-lawn assay in M63 agar; assay type: cell-based; conditions: purified peptide dissolved in water
Summary of the method: as §1

[3] = system: Klebsiella aerogenes ATCC 13048; assay: spot-on-lawn assay in M63 agar; assay type: cell-based; conditions: purified peptide dissolved in water
Summary of the method: as §1

α-chymotrypsin = α-chymotrypsin (Bos taurus, UniProt P00766); assay: α-chymotrypsin digestion; assay type: in vitro ADME; conditions: 100 mM Tris, 10 mM CaCl2, pH 8.0, 0.04 mg/mL α-chymotrypsin, 1 hour, 25 °C, LC-MS
[4] = system: carboxypeptidase B and carboxypeptidase Y; assay: carboxypeptidase treatment; conditions: 20 °C, 16 hours, 50 mM sodium acetate pH 6.0, LC-MS
E. coli MG1655 = assay: spot-on-lawn assay in M63 agar; assay type: cell-based; conditions: purified peptide dissolved in water
Summary of the method: as §1

E. asburiae DSM 17506 = assay type: cell-based
B. subtilis 168 = assay: spot-on-lawn assay in M63 agar; assay type: cell-based; conditions: purified peptide dissolved in water
Summary of the method: as §1

[5] = system: Enterobacter cloacae ATCC 13047; assay type: cell-based
E. mori DSM 26271 = assay type: cell-based
[6] = 37 °C, pure water, 72 hours, 18 μM, relative peak area by LC-MS
elastase = elastase digestion; assay type: in vitro ADME; conditions: 50 mM Tris pH 9.0, 0.04 mg/mL elastase, 1 hour, 25 °C, LC-MS
[7] = system: clinical isolates of Enterobacter; assay: spot-on-lawn assay, the other 6 clinical isolates; assay type: cell-based; conditions: the other 6 of 12 clinical isolates (Table S4B)
Summary of the method: as §1

[8] = system: Salmonella enterica serovar Newport; assay: spot-on-lawn assay in M63 agar; assay type: cell-based; conditions: purified peptide dissolved in water
Summary of the method: as §1

[9] = system: E. nimipressuralis DSM 18955; assay type: cell-based
trypsin = trypsin (Sus scrofa, UniProt P00761); assay: trypsin digestion; assay type: in vitro ADME; conditions: 50 mM ammonium bicarbonate, 1:100 trypsin:peptide weight ratio, 30 minutes to 1 hour, LC-MS
trypsin, sequence (P00761 9-231): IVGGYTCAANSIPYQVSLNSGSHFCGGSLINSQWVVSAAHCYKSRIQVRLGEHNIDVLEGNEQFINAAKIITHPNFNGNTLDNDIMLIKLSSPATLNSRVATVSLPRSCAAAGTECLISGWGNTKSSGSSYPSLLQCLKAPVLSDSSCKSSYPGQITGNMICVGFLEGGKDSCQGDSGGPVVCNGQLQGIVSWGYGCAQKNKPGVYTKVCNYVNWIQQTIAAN

E. coli XL-1 Blue = assay: intracellular expression from plasmid with cloD gene removed; assay type: cell-based; conditions: LB agar with IPTG; plasmid without cloD so that the peptide cannot be exported
E. amnigenus = conditions: 16 h
thermolysin = thermolysin (Bacillus thermoproteolyticus, UniProt P00800); assay: thermolysin digestion; assay type: in vitro ADME; conditions: 50 mM Tris, 0.5 mM CaCl2, pH 8.0, 0.04 mg/mL thermolysin, 1 hour, 30 °C, LC-MS
thermolysin, sequence (P00800 233-548): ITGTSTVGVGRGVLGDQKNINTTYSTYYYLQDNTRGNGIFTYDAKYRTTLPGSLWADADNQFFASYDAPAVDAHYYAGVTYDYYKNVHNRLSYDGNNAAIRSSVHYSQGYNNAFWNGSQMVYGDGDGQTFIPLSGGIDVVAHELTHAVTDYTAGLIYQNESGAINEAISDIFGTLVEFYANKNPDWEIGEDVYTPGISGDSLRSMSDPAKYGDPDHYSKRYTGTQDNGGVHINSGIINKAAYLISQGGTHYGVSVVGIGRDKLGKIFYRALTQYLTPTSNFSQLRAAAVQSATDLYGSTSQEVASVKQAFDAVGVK

## CC[C@H](C)[C@@H]1NC(=O)[C@H](CCCNC(=N)N)NC(=O)[C@H](CC(=O)O)NC(=O)[C@H](C(C)C)NC(=O)[C@H](CO)NC(=O)[C@H](Cc2c[nH]cn2)NC(=O)CNC(=O)CC[C@@H](C(=O)N[C@@H](Cc2ccc(O)cc2)C(=O)N[C@@H](Cc2ccccc2)C(=O)NCC(=O)N2CCC[C@H]2C(=O)N2CCC[C@H]2C(=O)NCC(=O)N[C@@H](CC(C)C)C(=O)N2CCC[C@H]2C(=O)NCC(=O)N2CCC[C@H]2C(=O)N[C@H](C(=O)N[C@@H](CC(C)C)C(=O)N[C@@H](Cc2ccccc2)C(=O)N[C@@H](Cc2ccc(O)cc2)C(=O)N[C@@H](CO)C(=O)O)C(C)C)NC(=O)[C@@H]2CCCN2C1=O [cloacaenodin] (GHSVDRIPEYFGPPGLPGPVLFYS-OH; lactam N-9; C-terminus assumed)
[1]
  antimicrobial activity (zones of inhibition): no observed activity
[2]
  antimicrobial activity (zones of inhibition): no observed activity
[3]
  antimicrobial activity (zones of inhibition): no observed activity
α-chymotrypsin
  susceptibility to proteolysis by chymotrypsin: remained resistant to proteolysis
[4]
  susceptibility to C-terminal proteolysis by carboxypeptidase: resistant to C-terminal proteolysis
E. coli MG1655
  antimicrobial activity (zones of inhibition): no observed activity
E. asburiae DSM 17506
  MIC in M63 media (agar): 3.8 µM (≈ 9.82 µg/mL)
B. subtilis 168
  antimicrobial activity (zones of inhibition): no observed activity
E. cloacae; 16 h
  MIC in M63 media (liquid): 0.94 µM (≈ 2.43 µg/mL)
E. cloacae; E. cloacae cells treated with sub-MIC values, broth microdilution cultures
  cell morphology under the microscope: exhibited a degree of filamentation
[5]
  MIC in M63 media (agar): 7.5 µM (≈ 19.4 µg/mL)
E. mori DSM 26271
  MIC in M63 media (agar): 1.9 µM (≈ 4.91 µg/mL)
[6]
  fraction remaining threaded: ~ 83%
elastase
  susceptibility to proteolysis by elastase: remained resistant to proteolysis
[7]
  antimicrobial activity: weak or no activity
[8]
  antimicrobial activity (zones of inhibition): no observed activity
[9]
  MIC in M63 media (agar): 1.9 µM (≈ 4.91 µg/mL)
trypsin
  susceptibility to proteolysis by trypsin: remained resistant to proteolysis
E. coli XL-1 Blue
  E. coli growth upon IPTG-induced intracellular expression without cloD: colonies did not appear
E. amnigenus
  MIC in M63 media (liquid): 0.23 µM (≈ 0.594 µg/mL)
thermolysin
  susceptibility to proteolysis by thermolysin: remained resistant to proteolysis
